# Assay results from ChEMBL document CHEMBL1629488, “Synthesis and biological evaluation of 2-(3',4',5'-trimethoxybenzoyl)-3-aryl/arylaminobenzo[b]thiophene derivatives as a novel class of antiproliferative agents” (Eur J Med Chem, 2010).
# Assays:
# [1] = system: HeLa; assay: Antiproliferative activity against human HeLa cells assessed as cell viability after 72 hrs by MTT assay; format: functional, cell-based
# Method in brief: (§1)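 A549 and HeLa cells grown in DMEM with 10% FBS and penicillin/streptomycin. Plated at 8 × 10^3 cells/well and held 18 h at 37 °C in 5% CO2. Medium replaced with compound in complete medium at varied concentrations for 72 h at 37 °C, then MTT read.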
# [2] = system: K562; assay: Antiproliferative activity against human K562 cells after 72 hrs by MTT assay; format: functional, cell-based; conditions: K562, 72 h
# [3] = system: A549; assay: Antiproliferative activity against human A549 cells after 72 hrs by MTT assay; format: functional, cell-based; conditions: A549, 72 h; method in brief: as §1
# [4] = system: HL-60; assay: Antiproliferative activity against human HL60 cells after 72 hrs by MTT assay; format: functional, cell-based; conditions: HL-60, 72 h
# [5] = system: Jurkat; assay: Antiproliferative activity against human Jurkat cells after 72 hrs by MTT assay; format: functional, cell-based
# [6] = Inhibition of tubulin polymerization after 20 mins by turbidimetry
# [7] = Inhibition of tubulin polymerization after 20 mins by turbidimetry
# Method in brief: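 Tubulin (10 µM) in glutamate buffer was preincubated with varied compound concentrations at 30 °C, then cooled to 0 °C. GTP was added and the mixture warmed to 30 °C in cuvettes while turbidity was recorded.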
Compound,IC50 [1],IC50 [2],IC50 [3],IC50 [4],IC50 [5],IC50 [6],inhibition [7]
COc1ccc(Nc2c(C(=O)c3cc(OC)c(OC)c(OC)c3)sc3ccccc23)cc1,7.7 µM,2.9 µM,9.3 µM,3.7 µM,3.5 µM,,
COc1cc(C(=O)c2sc3ccccc3c2-c2ccc(C)cc2)cc(OC)c1OC,3.7 µM,3.5 µM,7.8 µM,1.4 µM,3.3 µM,,
COc1cc(C(=O)c2sc3ccccc3c2-c2ccc(SC)cc2)cc(OC)c1OC,3.5 µM,1.8 µM,5.4 µM,1.3 µM,1.9 µM,,
COc1cc(C(=O)c2sc3ccccc3c2-c2ccc(F)cc2)cc(OC)c1OC,3 µM,2.1 µM,3.2 µM,3.2 µM,2.3 µM,,
COc1cc(C(=O)c2sc3ccccc3c2Nc2ccc(C)cc2)cc(OC)c1OC,3.5 µM,1.6 µM,2.6 µM,4.6 µM,1.7 µM,,
COc1cc(C(=O)c2sc3ccccc3c2-c2ccccc2)cc(OC)c1OC,1.9 µM,2.1 µM,5 µM,1.7 µM,1.5 µM,,
COc1cc(C(=O)c2sc3ccccc3c2Nc2ccc(Cl)cc2)cc(OC)c1OC,3.7 µM,1.1 µM,3.1 µM,5.4 µM,1.9 µM,,
COc1cc(C(=O)c2sc3ccccc3c2Nc2ccccc2)cc(OC)c1OC,2.7 µM,2.3 µM,3 µM,5.2 µM,1.6 µM,,
CCOc1ccc(-c2c(C(=O)c3cc(OC)c(OC)c(OC)c3)sc3ccccc23)cc1,3 µM,3.1 µM,3.1 µM,3.5 µM,4.1 µM,,
COc1ccc(-c2c(C(=O)c3cc(OC)c(OC)c(OC)c3)sc3ccccc23)cc1C,> 10 µM,> 10 µM,> 10 µM,> 10 µM,> 10 µM,,
COc1ccccc1-c1c(C(=O)c2cc(OC)c(OC)c(OC)c2)sc2ccccc12,5 µM,3.4 µM,> 10 µM,2.9 µM,2.9 µM,,
COc1ccc(OC)c(-c2c(C(=O)c3cc(OC)c(OC)c(OC)c3)sc3ccccc23)c1,,> 10 µM,> 10 µM,> 10 µM,> 10 µM,,
COc1cc(C(=O)c2sc3cc(C)ccc3c2Nc2ccc(C)cc2)cc(OC)c1OC,0.98 µM,1.4 µM,1.9 µM,1.9 µM,2.5 µM,15 µM,
COc1ccc(-c2c(C(=O)c3cc(OC)c(OC)c(OC)c3)sc3ccccc23)c(OC)c1,3.9 µM,4.1 µM,5.8 µM,4.6 µM,4 µM,,
COc1ccc(-c2c(C(=O)c3cc(OC)c(OC)c(OC)c3)sc3ccccc23)cc1,4.2 µM,1.7 µM,4.4 µM,1.6 µM,1.6 µM,,
CCOc1ccc(Nc2c(C(=O)c3cc(OC)c(OC)c(OC)c3)sc3cc(C)ccc23)cc1,4.3 µM,4.3 µM,5.8 µM,4 µM,5 µM,,50%
COc1cc(C(=O)c2sc3ccccc3c2-c2ccc(Cl)cc2)cc(OC)c1OC,5.2 µM,4.2 µM,7.5 µM,3.3 µM,3.7 µM,,
